pIC50: −log10 of the molar value.
Experiments:
[1] = tested on: SH-SY5Y; assay: Antiproliferative activity against human SH-SY5Y assessed as reduction in cell viability measured after 72 hrs by flow cytometry analysis; type: functional, cell-based
Summary of the method: (§1)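 Cells in RPMI 1640 with 10% FBS and penicillin/streptomycin/amphotericin B, seeded at 2.5–3 × 10⁴ per well. Grown adherent in fresh medium for 24 h, then exposed to a range of compound concentrations for 72 h. Living cell numbers counted by flow cytometry; IC50 calculated. Mean ± SD from three experiments.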

[2] = tested on: HEL; assay: Antiproliferative activity against human HEL cells assessed as reduction in cell viability measured after 72 hrs by flow cytometry analysis; type: functional, cell-based; summary of the method: as §1
[3] = tested on: HCC827; assay: Antiproliferative activity against human HCC827 cells assessed as reduction in cell viability measured after 72 hrs by flow cytometry analysis; type: functional, cell-based; details: HCC827, 72 h; summary of the method: as §1
[4] = Antiproliferative activity against human LM3 cells assessed as reduction in cell viability measured after 72 hrs by flow cytometry analysis; type: functional, cell-based; details: GILM3, 72 h; summary of the method: as §1
[5] = Inhibition of PI3K in human HCC827 cells assessed as decrease in phosphorylation incubated for 24 hrs by cell PI3 kinase activity photometric assay; type: cell-based; details: HCC827, 24 h
Summary of the method: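 Human NSCLC HCC827 cells grown in RPMI 1640 with 10% FBS and antibiotics-antimycotics, exposed to a range of concentrations for 24 h. Cells washed with Reagent A, lysed with Reagent B, protein measured by Bradford, then 100 μg lysate protein per group used in a cell PI3K assay kit for kinase activity. IC50 given as mean ± SD of three separate experiments.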

SMILES | pIC50 [1] | pIC50 [3] | pIC50 [2] | pIC50 [4] | pIC50 [5]
CCC(=O)Nc1ccc(-c2ccc3ncn(Cc4ccc(C)cc4)c(=O)c3c2)cn1 | < 4.40 | < 4.40 | < 4.40 | < 4.40 | –
CCC(=O)Nc1ccc(-c2ccc3ncn(CCN4CCOCC4)c(=O)c3c2)cn1 | < 4.40 | < 4.40 | < 4.40 | < 4.40 | –
Cc1ccc(Cn2cnc3ccc(-c4ccc(N(C(=O)c5ccccc5)C(=O)c5ccccc5)nc4)cc3c2=O)cc1 | < 4.40 | 4.53 | < 4.40 | < 4.40 | –
CC(C)(C)C(=O)Nc1ccc(-c2ccc3ncn(Cc4ccc5c(c4)OCO5)c(=O)c3c2)cn1 | < 4.40 | < 4.40 | < 4.40 | < 4.40 | –
CCC(=O)Nc1ccc(-c2ccc3ncn(Cc4ccc5c(c4)OCO5)c(=O)c3c2)cn1 | < 4.40 | < 4.40 | < 4.40 | < 4.40 | –
COC[C@H]1OC(=O)c2coc3c2[C@@]1(C)C1=C(C3=O)[C@@H]2CCC(=O)[C@@]2(C)C[C@H]1OC(C)=O [WORTMANNIN] | – | – | – | – | 7.74

The next lines start with results.

pIC50 [1] | pIC50 [3] | SMILES | pIC50 [2] | pIC50 [4] | pIC50 [5]
< 4.40 | < 4.40 | CCCCC(=O)Nc1ccc(-c2ccc3ncn(Cc4ccccc4)c(=O)c3c2)cn1 | < 4.40 | < 4.40 | –
< 4.40 | < 4.40 | COCC(=O)Nc1ccc(-c2ccc3ncn(Cc4ccccc4)c(=O)c3c2)cn1 | < 4.40 | < 4.40 | –
< 4.40 | < 4.40 | CCC(=O)Nc1ccc(-c2ccc3ncn(Cc4ccccc4)c(=O)c3c2)cn1 | < 4.40 | < 4.40 | –
